According to ChEMBL document CHEMBL1149047, “New teleocidin-related metabolites, (-)-7-geranylindolactam V and blastmycetin F, from Streptoverticillium blastmyceticum” (J Nat Prod, 1994):

Columns and labels:
HeLa [1] = assay: Tumor promoter activity in human HeLa cells assessed as enhancement of incorporation of 32Pi into phospholipid per mg of protein at 0.1 uM; format: ADME, cell-based
In short: (§1)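 HeLa cells treated with compound in 0.2% DMSO (vehicle control). Radioactive inorganic phosphate (32Pi) uptake into phospholipids measured by a previously reported method with slight modifications. Results given as cpm per mg protein relative to the DMSO control, with standard deviation. Compound tested at 10^-10 to 10^-7 M.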

HeLa [2] = assay: Tumor promoter activity in human HeLa cells assessed as enhancement of incorporation of 32Pi into phospholipid per mg of protein at 1 nM; format: ADME, cell-based; conditions: 0.001 µM; in short: as §1
HeLa [3] = assay: Tumor promoter activity in human HeLa cells assessed as enhancement of incorporation of 32Pi into phospholipid per mg of protein at 10 nM; format: ADME, cell-based; conditions: 0.01 µM; in short: as §1
HeLa [4] = assay: Tumor promoter activity in human HeLa cells assessed as enhancement of incorporation of 32Pi into phospholipid per mg of protein at 0.1 nM; format: ADME, cell-based; conditions: 0.0001 µM; in short: as §1
[5] = Displacement of [3H]TPA from phorbol ester receptor in ICR mouse epidermal particulate
In short: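 Competition for specific [3H]-TPA binding to a particulate fraction from dorsal epidermis of female ICR mice, by the cold Me2CO filter method with slight modifications. IC50 (concentration giving 50% inhibition) found by probit analysis. Because IC50 drifts between particulate preparations, all compounds were run together on one fraction. Value reported as log 1/M.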

Row | pIC50 [5] | Compound | relative 32Pi incorporation (HeLa [1]) | relative 32Pi incorporation (HeLa [2]) | relative 32Pi incorporation (HeLa [3]) | relative 32Pi incorporation (HeLa [4])
1 | – | C=C[C@@]1(C)CC[C@](C)(C(C)C)c2cc3c4c(c[nH]c4c21)C[C@@H](CO)NC(=O)[C@H](C(C)C)N3C | 7.46 | 1.82 | 6.72 | 1.19
2 | – | C=C[C@](C)(CCC=C(C)C)c1ccc2c3c(c[nH]c13)C[C@@H](CO)NC(=O)[C@H](C(C)C)N2C | 8.36 | 1.57 | 4.59 | 1.05
3 | 8.05 | CC(C)=CCC/C(C)=C/Cc1ccc2c3c(c[nH]c13)C[C@@H](CO)NC(=O)[C@H](C(C)C)N2C | 6.64 | 1.41 | 2.61 | 0.97
